UCH37 inh: blocks the human deubiquitinase UCH37; Q9Y5K5; purified proteasome/UCH37, Ub-AMC cleavage fluorescence; inhibition, % (concentration not given with the values); 330,000 compounds, 0.33% hits;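 active = mean inhibition over replicate wells above about 20%, limit read from the data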;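 also: 0% = compound-free wells with enzyme and 100% = wells lacking proteasome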
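Material: human UCH37 enzyme supplied as purified proteasome complex / Amount: 0.15 nM proteasome as dispensed / Buffer or medium: pH 7.4 Tris-HCl (50 mM) with ovalbumin, ATP-MgCl2, DTT / Times: preincubation 30 min, reaction 25 min, room temperature / Technique: AMC fluorescence from Ub-AMC cleavage, excitation 355 nm, emission 460 nm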
PAD4 inh: PAD4 (human) enzyme inhibition; Q9UM07; recombinant PAD4, RCA probe fluorescence polarization; inhibition, % at 6.36 µM; 330,000 compounds, 0.41% hits; AID 485272;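 active = percent inhibition above a cutoff equal to the mean of all tested compounds plus 3 SD, cut at about 15% in these data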;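 also: 0% = PAD4 with RCA probe and DMSO and 100% = probe without PAD4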
PP5 primary: blocks human protein phosphatase 5 activity; P53041; purified PP5c, OMFP substrate fluorescence; inhibition, % at 6.7 µM; 320,000 compounds, 0.18% hits; AID 1987;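 active = inhibition above the campaign's mean inhibition across all tested compounds plus 3 SD, cut at about 9.5% in these data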;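 also: 0% = DMSO only and 100% = 100 µM cantharidin control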
Target sequence (P53041 whole entry, looked up): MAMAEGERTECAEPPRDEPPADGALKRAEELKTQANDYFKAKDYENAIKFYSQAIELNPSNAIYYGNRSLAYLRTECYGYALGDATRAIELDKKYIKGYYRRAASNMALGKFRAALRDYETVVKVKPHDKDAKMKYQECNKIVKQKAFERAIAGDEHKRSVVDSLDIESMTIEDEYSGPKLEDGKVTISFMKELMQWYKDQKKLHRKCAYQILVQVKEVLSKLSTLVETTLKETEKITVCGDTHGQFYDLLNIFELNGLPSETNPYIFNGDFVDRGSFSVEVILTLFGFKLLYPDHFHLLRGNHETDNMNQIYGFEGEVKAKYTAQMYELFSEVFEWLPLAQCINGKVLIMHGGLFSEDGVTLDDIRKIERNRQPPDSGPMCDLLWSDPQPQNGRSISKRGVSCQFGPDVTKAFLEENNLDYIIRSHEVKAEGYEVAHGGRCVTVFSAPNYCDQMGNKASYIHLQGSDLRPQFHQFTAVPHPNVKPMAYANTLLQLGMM
Apaf1 inhib: human Apaf-1 inhibition | O14727 | reconstituted apoptosome caspase-3 activity, DEVD-Rh110 fluorescence | inhibition, % at 20 µM | 330,000 compounds, 0.71% hits; active = inhibition of at least 40% at 20 µM;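 also: plate controls were DMSO wells for no effect and DEVD-CHO caspase inhibitor wells for full effect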
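System – cell-free apoptosome with Apaf-1, procaspase-3 and caspase-9 · Buffer or medium – pH 7.5 Hepes buffer with CHAPS, BSA, DTT · Also added – cytochrome c with DEVD-Rh110 · Times – 30 min compound preincubation, 50 min activation, room temperature · Technique – Rh110 fluorescence intensity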
Fh CTSL1 inh: blocks F. hepatica cathepsin L1 in PFM18AAP counter-screen. AID 1906. recombinant F. hepatica cathepsin L1, Z-Leu-Arg-MCA fluorescence. 300,000 compounds, 0.49% hits. inhibition, % at 5.96 µM;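 active = inhibition above the mean of all tested compounds plus 3 SD, set per screening campaign, cut at about 17% in these data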;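 also: 0% = plate median of test compound wells and 100% = 1 µM Z-Phe-Ala-diazomethylketone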
GSTO1 inh: counter-screen for RBBP9 inhibitors: inhibitors of human GSTO1; recombinant GSTO1, activity-based probe fluorescence polarization; P78417; AID 1974; inhibition, % at 5.96 µM; 300,000 compounds, 1.1% hits;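 active = inhibition above the campaign mean inhibition plus 3 SD, cut at about 35% in these data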;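 also: 0% = GSTO1-1 with DMSO and 100% = wells lacking GSTO1-1 enzyme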
Target sequence (P78417 whole entry, looked up): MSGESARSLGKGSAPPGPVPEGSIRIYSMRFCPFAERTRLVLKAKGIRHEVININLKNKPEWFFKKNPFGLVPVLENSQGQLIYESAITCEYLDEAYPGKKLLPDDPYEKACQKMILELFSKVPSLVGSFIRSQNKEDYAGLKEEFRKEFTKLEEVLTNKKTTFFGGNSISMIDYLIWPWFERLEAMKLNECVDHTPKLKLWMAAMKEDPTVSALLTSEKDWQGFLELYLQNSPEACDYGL
Apaf-1 inh conf2: Apaf-1 inhibition, single-dose confirmed; 1,800 compounds, 25% hits; reconstituted apoptosome, caspase-3 DEVD-Rh110 fluorescence; shares compounds with Apaf1 inhib; inhibition, % at 20 µM; AID 504614;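 active = mean inhibition of at least 40% at 20 µM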;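 also: plate controls were DMSO wells for no effect and DEVD-CHO caspase inhibitor control wells for full effect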
Rh110 interf inh: interferes with Rh110 fluorescence, flagging false Apaf-1 inhibitors. shares compounds with Apaf1 inhib. Rh110 fluorescence interference, quenched caspase reaction. activation (fluorescence interference), % at 20 µM. 1,800 tested, under 10 active. AID 504615;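 active = signal rise of 40% or more at 20 µM, treated as a fluorescence artifact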
Apaf1 inh interf: shows fluorescence interference in the Apaf-1 inhibitor assay format. shares compounds with Apaf1 inhib. fluorescence interference counterscreen, Apaf-1 assay format. IC50, µM. 460 tested, under 10 active; call rule not given here
Active calls of the source: *; · = not tested or not shown. Compounds with a hit are over-represented: about 2% of the library has one in this group of screens.

SMILES	UCH37 inh	PAD4 inh	PP5 primary	Apaf1 inhib	Fh CTSL1 inh	GSTO1 inh	Apaf-1 inh conf2	Rh110 interf inh	others
COCCN(Cc1ccccc1)C(=O)C1CCN(S(=O)(=O)c2ccc3c(c2)OCCO3)CC1	3.2	0.8	-0.2	49.0*	·	·	33.3	11.6
O=C(CO)NN=Cc1ccccc1F	3.9	·	·	·	·	·	·	·
CSc1ccc(CN(C)C(=O)c2cccc(S(=O)(=O)NCc3ccccc3)c2)cc1	5.2	-3.2	5.2	67.0*	-1.6	2.5	35.6	4.6
O=C(c1ccc(-c2cccc(C(F)(F)F)c2)o1)N1CCCC(C(F)(F)F)C1 (configuration not stated)	-0.6	-0.1	3.9	42.8*	-0.4	4.2	38.7	16.0
Cc1ccoc1C(=O)NCCNC(=O)c1occc1C	-0.2	4.2	-0.9	-3.7	-5.5	3.6	·	·
O=C(c1ccc2ncsc2c1)N1CCCC(C(F)(F)F)C1 (configuration not stated)	1.6	0.0	0.4	42.3*	6.0	-0.8	30.7	5.1
CCN(CC)C(=O)[C@H]1CC(CC(=O)NCCCN(C)C)C(=O)N2CCc3c([nH]c4ccccc34)[C@]12C (some centres not stated)	2.0	2.7	·	43.9*	·	·	9.7	-0.5
O=C(c1ccc(Cl)c(S(=O)(=O)N2CCCCCC2)c1)N1CCCC(C(F)(F)F)C1 (configuration not stated)	2.3	1.0	-4.0	59.6*	8.1	8.7	33.8	-1.1
O=C(COC(=O)c1ccc(O)cc1)Nc1cccc(S(=O)(=O)NC2=NCCCCC2)c1	-2.3	-1.0	-3.1	4.4	-9.4	6.5	·	·
COc1cc(C=Nn2c(COc3ccccc3)n[nH]c2=S)cc(OC)c1OC(C)=O	4.8	·	·	·	·	·	·	·
CC(CCc1ccccc1)=NNC(=O)C(=O)NCc1ccccc1	7.7	·	·	·	·	·	·	·
ON=C1CCC(=NO)c2nn(-c3ccccc3Cl)nc21	1.9	·	·	·	·	·	·	·
COc1ccc(NC(=O)CN(C)C(=O)C2CSC3(C)CCC(=O)N23)cc1 (configuration not stated)	0.2	-3.1	2.5	42.7*	·	·	33.7	16.2
NC1=Nc2cccc3cccc1c23	-34.4	-2.7	0.5	67.4*	2.3	34.5	10.8	7.9
CCCCCCOc1ccc(/C(C)=N/NC2=NCCN2)cc1[N+](=O)[O-]	·	0.4	2.8	53.8*	-0.5	-5.2	44.5*	11.0	Apaf1 inh interf=>100
O=C(NC1CCN(Cc2ccc(F)cc2)CC1)c1ccccc1	1.7	-4.3	-0.5	6.7	5.5	-4.1	·	·
O=C(NN=Cc1ccccn1)c1ccc2nc[nH]c2c1	4.4	·	·	·	·	·	·	·
C=CCc1cccc(C=NNC(=O)CNc2cccc3ccccc23)c1O	1.5	·	·	·	·	·	·	·
CCCCCCc1cc2cc(-c3nnc(-c4ccccc4OC)o3)c(=O)oc2cc1O	·	1.7	-4.5	62.4*	4.5	-13.4	64.5*	2.4	Apaf1 inh interf=>100
COc1ccc(-n2c3nc4ccccc4nc3c3c(=N)oc(C)nc32)cc1	5.5	-2.1	-0.5	96.5*	-0.1	2.7	66.8*	6.3	Apaf1 inh interf=>100
O=C(c1ccc(-c2cccc(C(F)(F)F)c2)o1)N1CCN(c2ccccc2O)CC1	1.1	2.0	4.9	33.5	4.2	-0.5	·	·
COc1cccc(-c2cn3nc4c(nc3n2)CCCC4)c1	-17.9	-17.2	3.0	53.4*	4.9	19.9	38.8	2.6
O=C(NC1=C(Nc2ccc(Cl)cc2)C(=O)c2ccccc2C1=O)c1ccccc1	8.7	-18.1	0.0	53.5*	6.6	32.0	41.9*	-4.7	Apaf1 inh interf=>100
COC(=O)c1ccc(C=Nn2c(C)nc3ccccc3c2=O)cc1	3.4	·	·	·	·	·	·	·
Clc1ccc(-c2cn3nc4c(nc3n2)CCCC4)cc1	-135.4	-14.8	3.4	65.3*	1.5	26.3	53.0*	7.1	Apaf1 inh interf=>100
SMILES	UCH37 inh	PAD4 inh	PP5 primary	Apaf1 inhib	Fh CTSL1 inh	GSTO1 inh	Apaf-1 inh conf2	Rh110 interf inh	others
C=CCN1C=C/C(=C\C=C(C#N)C#N)c2ccccc21	6.7	-110.6	8.1	22.5	0.1	-85.5	·	·
Cc1ccc(NC(=O)CC2S/C(=N/N=C\C=C\c3ccccc3)NC2=O)cc1Cl (configuration not stated)	6.1	·	·	·	·	·	·	·
Nc1nonc1-n1nnc(C(=O)NN=Cc2ccc(OCc3ccccc3)cc2)c1COc1ccc(F)cc1	-12.2	·	·	·	·	·	·	·
Cc1ccc(C(=O)NCC(=O)N2CCCCCCC2)cc1	1.0	-4.9	1.6	60.6*	·	·	38.2	5.3
CN(C)S(=O)(=O)c1ccc(NC(=O)CSc2ncnc3ccccc23)cc1	7.3	13.3	0.8	-1.8	-0.2	2.0	·	·
C[C@@H]1CN([C@@H](C)CO)C(=O)c2cc(NC(=O)Nc3ccc(F)cc3)ccc2O[C@@H]1CN(C)Cc1ccc(Oc2ccccc2)cc1	2.8	3.5	·	41.8*	·	·	11.1	10.3
Cc1[nH][nH]c(=O)c1C(c1cc([N+](=O)[O-])ccc1O)c1c(C)[nH][nH]c1=O	3.3	-13.8	2.1	·	4.0	16.5	·	·
O=C(Nc1ccccc1N1CCCCC1)C1CCN(S(=O)(=O)c2cccc(C(F)(F)F)c2)CC1	3.8	0.6	1.6	23.3	3.2	7.5	·	·
NS(=O)(=O)c1ccc2nc(NC(=O)c3ccc4ncsc4c3)sc2c1	·	13.9	0.8	5.8	3.8	-1.7	·	·
O=C(CCC1N=C2c3ccccc3N=C(SCc3ccc(F)cc3)N2C1=O)NCc1ccco1 (configuration not stated)	-25.4	-2.8	2.5	22.6	1.4	-8.2	·	·
CC(=NNC(=O)CNc1cccc(C(F)(F)F)c1)c1ccc(Br)cc1	-4.0	·	·	·	·	·	·	·
C#CCOCCOCCOCCNc1nc(N2CCN(C(=O)CCCCCCCCCCNC(=O)[C@H]([C@@H](C)CC)n3cc(CCCCN=C(N)N)nn3)CC2)nc(N2CCN(C(=O)CCCCCCCCCCNC(=O)[C@H](CCCCN)n3cc(C)nn3)CC2)n1	·	-14.1	6.1	73.2*	0.9	-1.2	63.4*	13.1	Apaf1 inh interf=>100
Nc1ccccc1SSc1ccccc1N	7.1	8.0	2.5	-3.5	1.8	-14.8	·	·
Cc1ccc2nc(C)c(C(=O)NN=Cc3cccc([N+](=O)[O-])c3)cc2c1	3.2	·	·	·	·	·	·	·
C[C@H](CO)N1C[C@H](C)[C@@H](CN(C)CC2CCCCC2)Oc2c(NC(=O)CCC(F)(F)F)cccc2C1=O	0.7	-5.3	·	41.2*	·	·	18.2	16.6
